Converted amounts (≈) assume the structure as drawn.
Experiments:
Plasmodium falciparum [1] = test: Antiparasitic activity against chloroquine/quinine/pyrimethamine/sulfadoxine/NITD609-resistant Plasmodium falciparum Dd2 clone 2 assessed as growth inhibition after 72 hrs by DAPI staining-based confocal image analysis; format: functional, organism-based; conditions: Dd2, 72 h
Procedure, shortened: (§1)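 Sorbitol-synchronised ring-stage parasites in human O+ erythrocytes at 2% parasitaemia, 0.3% haematocrit, incubated 72 h at 37 °C (5% CO2) with three-step log serial dilutions from 20 μM top, 0.4% DMSO final. Staining with DAPI/saponin/Triton X/EDTA in PBS, confocal imaging, parasite count.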

[2] = Inhibition of recombinant Plasmodium falciparum M17 aminopeptidase using H-Leu-NHMec as substrate preincubated for 10 mins followed by addition of substrate by spectrofluorimetric analysis
Procedure, shortened: (§2)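 E. coli-expressed enzymes, purified by Ni-NTA and size exclusion. Preincubation 10 min at 37°C with inhibitor: M1 in 100 mM Tris pH 8.0; M17 in 50 mM Tris pH 8.0, 2 mM CoCl2. Substrate H-Leu-NHMec kept below Km. Fluorescence ex 355/em 460 nm followed to steady-state velocity. Inhibitor range 500pM–500 μM. Ki from Dixon plots (1/V vs [I]).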

Plasmodium falciparum [3] = test: Antiparasitic activity against Plasmodium falciparum Dd2 assessed as growth inhibition after 72 hrs by DAPI staining-based confocal image analysis; format: functional, organism-based; conditions: Dd2, 72 h; procedure, shortened: as §1
Plasmodium falciparum [4] = test: Antiparasitic activity against Plasmodium falciparum 3D7 assessed as growth inhibition after 72 hrs by DAPI staining-based confocal image analysis; format: functional, organism-based; conditions: 3D7, 72 h; procedure, shortened: as §1
HEK293 = test: Cytotoxicity against HEK293 cells assessed as cell viability after 72 hrs by resazurin assay; format: cell-based; conditions: human, hek293, 72 h
Procedure, shortened: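 HEK293 cells in DMEM with 10% FCS, seeded at 2000 cells/well and left to adhere overnight. Compound dose response with top final 40 μM, 0.4% DMSO. Exposure 72 h at 37 °C, 5% CO2. Medium then replaced by 44 μM resazurin in serum-free DMEM for 4-6 h. Fluorescence read at ex/em 530/595 nm.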

[5] = Inhibition of recombinant Plasmodium falciparum M1 aminopeptidase using H-Leu-NHMec as substrate preincubated for 10 mins followed by addition of substrate by spectrofluorimetric analysis; procedure, shortened: as §2
[6] = Intrinsic clearance in mouse liver microsomes assessed per mg of protein at 1 uM by LC/MS analysis; format: ADME; conditions: read-out: CLH
Procedure, shortened: (§3)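 Human or mouse liver microsomes, 0.4 mg/mL protein in 0.1 M phosphate pH 7.4, with 1 µM compound at 37°C. Reactions started with an NADPH-regenerating system (NADP, glucose-6-phosphate, G6P dehydrogenase) plus MgCl2. Quenched with ice-cold acetonitrile at time points from 0 to 60 min. Parent compound remaining in supernatant measured by LC-MS.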

[7] = Kinetic solubility of compound in phosphate buffer at pH 6.5 by nephelometry; format: physicochemical; conditions: read-out: Kinetic_solubility
Procedure, shortened: (§4)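 DMSO stock serially diluted and spiked into pH 6.5 phosphate buffer or 0.01 M HCl (about pH 2.0), final 1% DMSO. Solubility range determined by nephelometry.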

[8] = Apparent half life in human plasma incubated for 4 hrs by UPLC/MC analysis; format: ADME, cell-free; conditions: read-out: t1/2(app)
Procedure, shortened: (§5)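 Pooled plasma (human n=3 donors; mouse from multiple animals), thawed and spiked to nominal 500 ng/mL test compound, final 0.2% DMSO and 0.4% acetonitrile (v/v). Incubated at 37°C, 4 h human or 6 h mouse. Duplicate samples taken at time points and snap-frozen. Quantified by UPLC/MS against matched-plasma standards. Half-life obtained by exponential decay fit of % remaining.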

[9] = Partition coefficient, log D of the compound at pH 7.4 by HPLC method; format: physicochemical; conditions: octanol/water
Procedure, shortened: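 LogD estimated by gradient HPLC (Lombardo-derived method). C18-type Hydro-RP column with 50 mM ammonium acetate pH 7.4 and an acetonitrile gradient of 0–100% over 13.5 min. UV detection at 220/254 nm. Retention compared with nine standards of shake-flask-determined partition coefficients.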

[10] = Apparent half life in mouse plasma incubated for 6 hrs by UPLC/MC analysis; format: ADME, cell-free; conditions: read-out: t1/2(app); procedure, shortened: as §5
[11] = Half life in mouse liver microsomes at 1 uM by LC/MS analysis; format: ADME; procedure, shortened: as §3
[12] = Intrinsic clearance in human liver microsomes assessed per mg of protein at 1 uM by LC/MS analysis; format: ADME; conditions: read-out: CLH; procedure, shortened: as §3
[13] = Half life in human liver microsomes at 1 uM by LC/MS analysis; format: ADME; procedure, shortened: as §3
[14] = Kinetic solubility of compound in HCl at pH 2 by nephelometry; format: physicochemical; conditions: read-out: Kinetic_solubility; procedure, shortened: as §4

SMILES | IC50 (Plasmodium falciparum [1]) [nM] | Ki [2] [nM] | IC50 (Plasmodium falciparum [3]) [nM] | IC50 (Plasmodium falciparum [4]) [nM] | Activity (HEK293) | Ki [5] [nM] | further results
CC(C)(C)C(=O)NC(C(=O)NO)c1ccc(-c2ccc(F)cc2F)cc1 (centres undefined) | 216 | 5.2 | 164 | 109 | Non-toxic | 2500 | –
CC(C)(C)OC(=O)NC(Cc1ccc(F)cc1)C(=O)NO (centres undefined) | – | 2800 | – | – | – | 18000 | –
CC(C)(C)OC(=O)NC(C(=O)NO)c1ccc(-c2ccccc2C(F)(F)F)cc1 (centres undefined) | – | 120 | – | – | – | 750 | –
CC(C)(C)C(=O)NC(C(=O)NO)c1ccc(-c2ccc(F)c(F)c2)cc1 (centres undefined) | 195 | 6.4 | 170 | 139 | Non-toxic | 1400 | –
CC(C)(C)C(=O)NC(Cc1ccc(I)cc1)C(=O)NO (centres undefined) | – | 16 | – | – | – | 15000 | –
CC(C)(C)C(=O)NC(C(=O)NO)c1ccc(-c2ccc(F)cc2)cc1 (centres undefined) | 193 | 33 | 225 | 126 | Non-toxic | 6500 | –
CC(C)(C)C(=O)NC(Cc1ccc(Br)cc1)C(=O)NO (centres undefined) | – | 420 | – | – | – | 87000 | –
CC(C)(C)C(=O)NC(C(=O)NO)c1ccc(-c2cccc(F)c2)cc1 (centres undefined) | 316 | 6.2 | 226 | 162 | Non-toxic | 550 | –
Cn1cc(-c2ccc(CC(NC(=O)OC(C)(C)C)C(=O)NO)cc2)cn1 (centres undefined) | – | 14000 | – | – | – | 120000 | –
CC(C)(C)OC(=O)NC(Cc1ccc(I)cc1)C(=O)NO (centres undefined) | – | 21000 | – | – | – | 4300 | –
CC(C)(C)C(=O)NC(C(=O)NO)c1ccc(-c2c(F)c(F)c(F)c(F)c2F)cc1 (centres undefined) | 408 | 8.4 | 461 | 130 | Non-toxic | 1800 | –
Cn1cc(-c2ccc(C(NC(=O)OC(C)(C)C)C(=O)NO)cc2)cn1 (centres undefined) | – | 56 | – | 978 | Non-toxic | 1900 | –
CC(C)(C)OC(=O)NC(C(=O)NO)c1ccc(-c2cc(F)c(F)c(F)c2)cc1 (centres undefined) | – | 200 | – | – | – | 19000 | –
Cn1cc(-c2ccc(CC(NC(=O)C(C)(C)C)C(=O)NO)cc2)cn1 (centres undefined) | – | 740 | – | – | – | 39000 | –
CC(C)(C)OC(=O)NC(Cc1ccc(-c2ccccc2)cc1)C(=O)NO (centres undefined) | – | 5200 | – | – | – | > 500000 | –
CC(C)(C)OC(=O)NC(C(=O)NO)c1ccc(-c2cccc(C(F)(F)F)c2)cc1 (centres undefined) | – | 140 | – | – | – | 2900 | –
CC(C)(C)C(=O)NC(C(=O)NO)c1ccc(-c2c(F)cc(F)cc2F)cc1 (centres undefined) | 450 | 2.5 | 267 | 125 | Non-toxic | 5900 | –
CC(C)(C)OC(=O)NC(C(=O)NO)c1ccc(F)cc1 (centres undefined) | – | 1700 | – | – | – | 5300 | –
CC(C)(C)OC(=O)NC(C(=O)NO)c1ccc(-c2ccc(F)cc2)cc1 (centres undefined) | – | 74 | – | – | – | 100000 | –
CC(C)(C)OC(=O)NC(C(=O)NO)c1ccc(-c2ccc(/C(N)=N/O)cc2)cc1 (centres undefined) | – | 18 | – | 334 | Non-toxic | 400 | –
CC(C)(C)OC(=O)NC(C(=O)NO)c1ccc(-c2cccnc2)cc1 (centres undefined) | – | 220 | – | – | – | 1100 | –

SMILES | IC50 (Plasmodium falciparum [1]) [nM] | Ki [2] [nM] | IC50 (Plasmodium falciparum [3]) [nM] | IC50 (Plasmodium falciparum [4]) [nM] | Activity (HEK293) | Ki [5] [nM] | further results
C[C@H]1[C@H](OC(=O)CCC(=O)O)O[C@@H]2O[C@@]3(C)CC[C@H]4[C@H](C)CC[C@@H]1[C@@]24OO3 [ARTESUNATE] | 0.9 | – | 1.3 | – | – | – | –
CC(C)(C)C(=O)NC(C(=O)NO)c1ccc(-c2ccsc2)cc1 (centres undefined) | 100 | 9.1 | 110 | 103 | Non-toxic | 640 | –
CC(C)(C)C(=O)NC(Cc1ccc(F)cc1)C(=O)NO (centres undefined) | – | 37 | – | – | – | 63000 | –
CC(C)(C)OC(=O)NC(Cc1ccc(Br)cc1)C(=O)NO (centres undefined) | – | 7700 | – | – | – | 39000 | –
CC(C)(C)OC(=O)NC(C(=O)NO)c1ccc(-c2ccccc2)cc1 (centres undefined) | – | 55 | – | – | – | 37000 | –
CC(C)(C)OC(=O)NC(C(=O)NO)c1ccc(-c2ccc(C(F)(F)F)cc2)cc1 (centres undefined) | – | 470 | – | – | – | > 500000 | –
CC(C)(C)C(=O)NC(C(=O)NO)c1ccc(-c2c(F)cccc2F)cc1 (centres undefined) | 246 | 13 | 251 | 142 | Non-toxic | 4800 | –
CC(C)(C)OC(=O)NC(C(=O)NO)c1ccc(-c2cccc(F)c2)cc1 (centres undefined) | – | 130 | – | – | – | 950 | –
CC(C)(C)C(=O)NC(C(=O)NO)c1ccc(-c2ccccc2F)cc1 (centres undefined) | 210 | 12 | 207 | 131 | Non-toxic | 1600 | –
CC(C)(C)OC(=O)NC(C(=O)NO)c1ccc(-c2ccsc2)cc1 (centres undefined) | – | 64 | – | – | – | 20000 | –
CC(C)(C)C(=O)NC(C(=O)NO)c1ccc(Br)cc1 (centres undefined) | 163 | 41 | 194 | 169 | Non-toxic | 65 | –
CC(C)(C)OC(=O)NC(C(=O)NO)c1ccc(-c2ccncc2)cc1 (centres undefined) | – | 540 | – | – | – | 910 | –
CC(C)(C)OC(=O)NC(C(=O)NO)c1ccc(Br)cc1 (centres undefined) | – | 80 | – | 293 | Non-toxic | 27 | –
CC(C)(C)OC(=O)NC(C(=O)NO)c1ccc(-c2ccccc2F)cc1 (centres undefined) | – | 41 | – | 633 | Non-toxic | 950 | –
CC(C)(C)C(=O)NC(C(=O)NO)c1ccc(-c2cc(F)cc(F)c2)cc1 (centres undefined) | 232 | 92 | 239 | 144 | Non-toxic | 580 | –
CC(C)(C)OC(=O)NC(C(=O)NO)c1ccc(-c2cccc(/C(N)=N\O)c2)cc1 (centres undefined) | – | 140 | – | 679 | Non-toxic | 1100 | –
CC(C)(C)C(=O)NC(C(=O)NO)c1ccc(-c2cc(F)c(F)c(F)c2)cc1 (centres undefined) | 107 | 60 | 189 | 126 | Non-toxic | 78 | microsomal CLint at 1 µM [6]: 25 µL/min/mg; solubility kinetic [7]: 12.5 µg/mL (≈ 32.9 µM); half-life [8]: > 17 h; logD [9]: 3; half-life [10]: > 25 h; half-life at 1 µM [11]: 1.15 h; microsomal CLint at 1 µM [12]: 8 µL/min/mg; half-life at 1 µM [13]: 3.68 h; solubility kinetic [14]: 12.5 µg/mL (≈ 32.9 µM)
Cn1cc(-c2ccc(C(NC(=O)C(C)(C)C)C(=O)NO)cc2)cn1 (centres undefined) | – | 7.2 | – | – | – | 11000 | –
CC(C)(C)C(=O)NC(Cc1ccc(-c2ccccc2)cc1)C(=O)NO (centres undefined) | – | 650 | – | – | – | 27000 | –
CC(C)(C)C(=O)NC(C(=O)NO)c1ccc(F)cc1 (centres undefined) | 2090 | 29 | 2010 | 1530 | Non-toxic | 4000 | –
CC(C)(C)C(=O)NC(C(=O)NO)c1ccc(-c2ccccc2)cc1 (centres undefined) | 219 | 7 | 190 | 96 | Non-toxic | 1600 | –
